For two compounds, Ki and EC50 results are on record in ChEMBL document CHEMBL1138590, “Discovery of novel dihydro-9,10-ethano-anthracene carboxamides as glucocorticoid receptor modulators” (Bioorg Med Chem Lett, 2009).

Molecules are shown by their SMILES.

By Ki is commonly meant the dissociation constant of the complex between target and ligand, obtained from inhibition or displacement. One may read the EC50 as the concentration that produces a half-maximal response.

One test has as its target T1, Progesterone receptor (Homo sapiens, UniProt P06401).
T1 sequence (P06401 whole entry): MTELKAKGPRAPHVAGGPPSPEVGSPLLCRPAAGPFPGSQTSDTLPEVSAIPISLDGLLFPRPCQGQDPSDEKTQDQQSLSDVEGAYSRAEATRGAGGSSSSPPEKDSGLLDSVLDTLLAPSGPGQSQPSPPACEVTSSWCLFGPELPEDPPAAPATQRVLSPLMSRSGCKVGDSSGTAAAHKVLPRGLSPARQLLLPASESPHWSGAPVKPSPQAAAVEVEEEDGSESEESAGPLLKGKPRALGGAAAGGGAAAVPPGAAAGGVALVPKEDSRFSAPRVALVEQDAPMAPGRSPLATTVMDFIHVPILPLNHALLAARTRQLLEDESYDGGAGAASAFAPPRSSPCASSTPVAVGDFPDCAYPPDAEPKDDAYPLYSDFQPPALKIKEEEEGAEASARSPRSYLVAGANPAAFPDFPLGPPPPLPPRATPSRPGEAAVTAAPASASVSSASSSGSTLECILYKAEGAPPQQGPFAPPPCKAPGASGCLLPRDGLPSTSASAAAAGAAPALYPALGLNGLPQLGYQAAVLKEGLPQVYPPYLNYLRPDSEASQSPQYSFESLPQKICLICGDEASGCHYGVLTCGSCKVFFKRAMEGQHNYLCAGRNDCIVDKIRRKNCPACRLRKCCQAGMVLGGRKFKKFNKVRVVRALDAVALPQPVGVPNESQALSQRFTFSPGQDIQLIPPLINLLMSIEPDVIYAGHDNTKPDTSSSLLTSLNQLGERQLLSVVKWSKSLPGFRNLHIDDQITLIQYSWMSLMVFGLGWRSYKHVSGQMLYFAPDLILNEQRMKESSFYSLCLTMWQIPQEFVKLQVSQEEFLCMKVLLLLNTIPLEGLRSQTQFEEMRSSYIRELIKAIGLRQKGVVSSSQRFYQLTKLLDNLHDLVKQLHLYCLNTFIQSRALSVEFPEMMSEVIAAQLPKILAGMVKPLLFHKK
In words: Displacement of […] from progesterone receptor by fluorescence polarization assay. Put shortly:
(§1)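 Fluorescence polarization competition binding: the test compound competes with a fluorescently labelled ligand for binding to the full-length receptor or its ligand-binding domain. IC50 is fitted from the polarization signal with a four-parameter logistic equation. Ki is derived by Cheng–Prusoff, Ki = IC50/(1 + ligand concentration/Kd). Values are means of duplicate experiments.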

The target of another test is T2, Estrogen receptor (Homo sapiens, UniProt P03372).
T2 sequence (P03372 whole entry): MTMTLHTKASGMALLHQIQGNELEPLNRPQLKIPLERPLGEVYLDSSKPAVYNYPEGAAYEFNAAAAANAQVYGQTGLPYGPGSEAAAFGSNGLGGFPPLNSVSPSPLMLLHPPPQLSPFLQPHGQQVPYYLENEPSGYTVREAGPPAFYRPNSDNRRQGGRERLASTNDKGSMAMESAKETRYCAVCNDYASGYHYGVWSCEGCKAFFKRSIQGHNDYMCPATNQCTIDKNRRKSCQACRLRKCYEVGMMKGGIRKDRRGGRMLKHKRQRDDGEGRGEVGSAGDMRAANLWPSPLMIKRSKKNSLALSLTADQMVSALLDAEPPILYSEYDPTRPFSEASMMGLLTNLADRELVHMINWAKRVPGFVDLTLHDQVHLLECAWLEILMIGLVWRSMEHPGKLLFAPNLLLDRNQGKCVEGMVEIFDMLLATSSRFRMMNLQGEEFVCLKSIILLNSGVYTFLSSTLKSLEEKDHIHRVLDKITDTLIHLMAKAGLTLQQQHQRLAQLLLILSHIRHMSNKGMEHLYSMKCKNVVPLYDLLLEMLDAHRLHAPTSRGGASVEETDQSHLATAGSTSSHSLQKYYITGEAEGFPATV
In words: Displacement of […] from estrogen receptor alpha by fluorescence polarization assay. Put shortly:
as §1
In general terms: Polarisation of emitted light reports the rotation of a fluorescent probe.

The target in test [1] is T3, Glucocorticoid receptor (Homo sapiens, UniProt P04150).
T3 sequence (P04150 whole entry): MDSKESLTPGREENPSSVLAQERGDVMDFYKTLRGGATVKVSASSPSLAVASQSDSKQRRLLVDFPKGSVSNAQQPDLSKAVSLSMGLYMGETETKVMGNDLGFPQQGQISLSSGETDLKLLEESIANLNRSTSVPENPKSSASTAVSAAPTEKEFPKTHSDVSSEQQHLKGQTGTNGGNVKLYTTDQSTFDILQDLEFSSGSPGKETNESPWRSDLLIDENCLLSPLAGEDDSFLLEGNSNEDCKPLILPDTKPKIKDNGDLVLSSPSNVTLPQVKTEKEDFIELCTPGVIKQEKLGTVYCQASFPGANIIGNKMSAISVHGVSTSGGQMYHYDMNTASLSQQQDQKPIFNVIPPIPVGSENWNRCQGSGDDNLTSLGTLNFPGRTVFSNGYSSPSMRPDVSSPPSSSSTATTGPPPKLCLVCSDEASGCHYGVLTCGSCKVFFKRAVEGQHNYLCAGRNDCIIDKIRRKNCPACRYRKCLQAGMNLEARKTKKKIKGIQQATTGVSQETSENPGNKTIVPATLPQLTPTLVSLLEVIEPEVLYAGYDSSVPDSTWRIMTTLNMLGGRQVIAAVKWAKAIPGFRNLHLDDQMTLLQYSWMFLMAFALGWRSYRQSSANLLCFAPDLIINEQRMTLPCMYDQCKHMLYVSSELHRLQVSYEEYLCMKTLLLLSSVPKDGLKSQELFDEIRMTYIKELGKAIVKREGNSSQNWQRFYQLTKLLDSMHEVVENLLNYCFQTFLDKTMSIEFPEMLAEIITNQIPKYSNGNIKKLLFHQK
In words: Transrepression activity at GR in IL-1-beta-stimulated human A549 cells assessed as inhibition of NF-kappaB-dependent E-selectin transcription by luciferase reporter gene assay. Format: cell-based. On the technique in general: A reporter such as luciferase makes a cellular process visible.

Test [2] addresses T3, Glucocorticoid receptor. In words: Agonist activity at GR ligand binding domain expressed in human NP1 cells assessed as glucocorticoid response element transactivation by GAL4 luciferase reporter gene assay. Type of test: cell-based.

For `C[C@@]1(C(=O)Nc2nccs2)CC2c3ccccc3C1c1ccccc12`, the values for the Ki on Progesterone receptor and on Estrogen receptor were 147 nM and 15000 nM, respectively.
For the compound `C[C@@]1(C(=O)Nc2nccs2)CC2(C#N)c3ccccc3C1c1ccccc12`, the EC50 at Glucocorticoid receptor [1] is 19.4 nM; at Glucocorticoid receptor [2], above 10000 nM. Further, the Ki at Progesterone receptor was found to be 34 nM; on Estrogen receptor, 26300 nM.
